Test results: ChEMBL document CHEMBL1123298, “Novel 1,3-bis(aryloxy)propanes as leukotriene D4 antagonists” (1986)

System: Cavia porcellus
Assay: In vivo antagonistic activity against leukotriene D4 (LTD4) in guinea pig lung
Assay type: functional
Settings: read-out: ID50 (the source's name)
Procedure, shortened: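 Drug in propylene glycol given iv 10 min before LTD4 400 ng/kg iv; controls received solvent. Lung overflow volume read at 5 min; ID50 by inverse prediction, common-slope parallel line assay, 3-fold doses, 2–6 animals/dose.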

Row | Compound | ED50
1 | CCCc1c(OCC(O)COc2cccc(NC(=O)CC(=O)OCC)c2C#N)ccc(C(C)=O)c1O (stereo not given) | 0.64 mg/kg
2 | CCCc1c(OCC(O)COc2cccc(NC(=O)C(=O)O)c2C#N)ccc(C(C)=O)c1O (stereo not given) | 1.8 mg/kg
3 | CCCc1c(OCCCOc2cccc(NC(=O)CCC(=O)OCC)c2)ccc(C(C)=O)c1O | 1.28 mg/kg
4 | CCCc1c(OCC(O)COc2cccc(NC(=O)C(=O)OCC(C)(C)C)c2C#N)ccc(C(C)=O)c1O (stereo not given) | 0.461 mg/kg
5 | CCCc1c(OCCCOc2cccc(NC(=O)C(=O)OCC)c2C#N)ccc(C(C)=O)c1O | 0.342 mg/kg
6 | CCCc1c(OCC(O)COc2ccc3c(=O)cc(C(=O)[O-])oc3c2CCC)ccc(C(C)=O)c1O.[Na+] (stereo not given) [FPL-55712 SODIUM SALT] | 0.153 mg/kg
7 | CCCc1c(OCCCOc2cccc(NC(=O)CCC(=O)OCC)c2C#N)ccc(C(C)=O)c1O | 1.77 mg/kg
8 | CCCc1c(OCCCOc2cccc(NC(=O)C(=O)OCC)c2)ccc(C(C)=O)c1O | 1.09 mg/kg
9 | CCCc1c(OCC(O)COc2cccc(NC(=O)C(=O)OCC)c2C#N)ccc(C(C)=O)c1O (stereo not given) | 0.113 mg/kg
10 | CCCc1c(NC(=O)C(=O)OCC)cccc1OCC(O)COc1ccc(C(C)=O)c(O)c1CCC (stereo not given) | 2.6 mg/kg
